# PHOSPHO1 block: PubChem AID 1565. recombinant PHOSPHO1, absorbance phosphatase assay. 1.1% of 290,000 active. inhibition, % at 13.3 µM; in the data active = inhibition above about 60%
# AI-2 QS mod: Vibrio harveyi AI-2 quorum sensing modulators, primary screen, JMH597 strain, luminescence/OD600 ratio. Vibrio harveyi JMH597 AI-2 luminescence/OD600 ratio, 9 h; active compounds read low; strain lacks LuxN and CqsS sensors; 0 = neutral-control median. activity change, % at 7.5 µM. 0.4% of 300,000 active; in the data active = activity change below about -75%, passing the limit was not always enough;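 also: luminescence divided by OD600 gain over 9 h not by final OD600 alone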
# ALR inh: inhibitors of human ALR sulfhydryl oxidase, primary screen, biochemical, H2O2 detection, HRP-luminol luminescence, single point; FAD-linked sulfhydryl oxidase ALR (Homo sapiens), P55789; purified ALR, DTT oxidation; inhibition, % (no concentration beside the values); 3.8% of 290,000 active;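 active = mean replicate inhibition above about 79%, with every replicate also reaching it, limit read from the data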
# Target sequence (P55789 whole entry, looked up): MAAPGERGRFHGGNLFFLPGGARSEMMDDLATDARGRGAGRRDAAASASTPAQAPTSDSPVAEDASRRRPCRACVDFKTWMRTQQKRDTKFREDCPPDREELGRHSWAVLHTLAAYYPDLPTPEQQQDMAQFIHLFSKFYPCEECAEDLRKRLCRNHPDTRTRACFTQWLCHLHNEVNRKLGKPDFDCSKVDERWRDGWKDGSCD
# core dimer inh: inhibitors of HCV core protein dimerization, primary screen, biochemical, TR-FRET, high-throughput. 0.33% of 300,000 active. inhibition, % at 5 µM. TR-FRET GST/Flag-core106 dimerization, 1536-well;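 active = inhibition above the mean of all tested compounds plus 3 SD, set per screening campaign, cut at about 45% in these data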
#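 Material: Tagged HCV core106 pair (GST and Flag) | Amount: GST-core106 13.5 nM, Flag-core106 17 nM | Medium: KF-containing HEPES buffer, pH 7.45, DTT, CHAPS, BSA | Reagent: Eu donor and XL665 acceptor anti-tag antibodies | Schedule: 4 h at 22.5 °C | Technique: Time-resolved FRET, ex 340 nm, em 617 and 671 nm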
# HSF1 activator: HSF-1 activators, primary screen, NIH3T3-HGL cells, MG132 stress, luminescence, single point | NIH3T3-HGL HSF-1 luciferase reporter, 8 h; 100% = twice DMSO control signal | activation, % at 9 µM | 1.7% of 300,000 active;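 active = mean replicate activation of at least 50% with a set share of replicates each reaching 50%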;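 also: 0% = median of the neutral control wells and 100% = twice that signal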
# HSF1 inh: HSF1 inhibitors in luciferase reporter cells, primary screen, cell-based, NIH3T3, luminescence | NIH3T3-HGL HSE-luciferase, MG132-induced, luminescence 8 h; active compounds read low | activity change, negative = inhibition, % at 7.5 µM (by protocol) | 0.77% of 300,000 active | AID 2098, 2009;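 active = more than half of replicate wells show activity change below -50%, luminescence cut by over half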;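 also: luciferase reports HSF-1 transcriptional activity via heat shock element; 0% = median of DMSO wells and -100% = zero luminescence signal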
# * = called active by the depositor; / = no result shown. This is a sample that favours compounds with a hit; in the whole collection about 6.8% have one here.
SMILES,PHOSPHO1 block,AI-2 QS mod,ALR inh,core dimer inh,HSF1 activator,HSF1 inh
O=C(Nc1cc(Cl)c(O)c(Cl)c1)C1CCCO1 (stereo not given),13.3,-7.4,98.4*,-6.4,14.7,-0.3
O=C(N/N=C/c1ccc(O)c(O)c1)c1cccc(S(=O)(=O)N2CCCCC2)c1,10.8,/,99.0*,-6.4,0.3,-3.7
Cc1ccccc1NCCNc1ccccc1C,-8.6,6.7,98.8*,-9.4,-7.8,-2.3
c1cc2c(cc1CNc1ccc(N3CCOCC3)cc1)OCO2,/,/,98.4*,/,/,/
CC(=O)Nc1cccc(/C(C)=N/NC(=O)c2ccc(CN3CCOCC3)cc2)c1,-3.7,13.6,-2.0,0.2,-2.4,1.4
COc1cccc2sc(N(C)c3ccccc3)nc12,3.9,-14.2,-4.4,-3.5,63.6*,19.3
Fc1cnc(N2CCOCC2)nc1N1CCOCC1,45.5,1.6,-15.7,-4.0,1.9,-1.9
COc1ccc(/C=C\c2nc(=O)c3ccccc3o2)cc1,-20.0,13.8,/,/,75.8*,23.8
Fc1ccc2c(c1)[C@H]1OCC[C@H]1[C@@H](c1ccco1)N2,-5.8,7.1,3.5,4.5,-2.9,1.9
O=C(Nc1cccc(O)c1)c1cccc(S(=O)(=O)N2CCCC2)c1,14.5,20.5,2.3,5.1,6.4,0.8
COc1ccc(CN2CCNC(=O)C2CC(=O)NCCCC2CCCC2)c(C)c1C (stereo not given),28.7,6.2,2.2,9.5,2.3,-2.6
Cn1c(SCC(=O)NCc2ccc3c(c2)OCO3)nc2c(c1=O)SCC2,2.9,36.2,47.0,9.8,4.7,5.2
CC(=O)C1=C(O)C(=O)N(c2ccc(O)cc2)C1c1ccc(Cl)cc1 (stereo not given),/,14.9,81.0*,4.5,7.1,-4.8
COc1cc(NC(=O)CSc2cc(C)c3cc(C)cc(C)c3n2)c(C(=O)O)cc1OC,9.0,18.9,66.0,-2.2,-10.6,-5.6
C/C(=N\NC(=O)C1CC1)c1ccc(C)cc1C,/,-0.6,-2.6,-3.0,-10.0,-10.1
CCn1c(CNC(=O)c2cccs2)nnc1SCC(=O)Nc1ccc(Cl)cc1,-4.2,28.3,97.4*,-0.5,9.4,-2.9
Cc1c(Nc2scc(-c3ccccc3)[n+]2-c2ccccc2)c(=O)n(-c2ccccc2)n1C,-7.2,30.0,-10.8,7.2,29.6,14.5
CCOC(=O)CSc1nnc(-c2cccnc2)o1,0.5,-11.5,6.6,-3.2,-14.1,-10.0
Cc1ccc(C)c(NC(=O)CN2C(=O)NC(CCc3ccccc3)C2=O)c1 (stereo not given),/,/,-3.3,/,/,/
CC(C)c1ccc(NC2CCCN(C(=O)CCN3CCCO3)C2)cc1 (stereo not given),41.4,30.8,67.1,-12.3,2.8,1.5
COC(=O)c1ccc(OS(=O)(=O)N(C)C)cc1,15.5,14.4,-30.9,3.9,31.5,18.5
CC(C)N(C(=O)CSc1nn2c(=O)c(C(C)(C)C)nnc2s1)c1ccccc1,24.9,14.7,10.6,0.7,13.0,-2.1
Cc1oc(C(=O)O)cc1CSCc1cc(C(=O)O)c(C)o1,13.2,24.7,99.1*,-0.7,-0.3,0.9
CC(=O)Nc1ccc(OC(=O)c2cccnc2)cc1,-17.8,45.1,/,-5.7,13.5,-4.6
O=C(N/N=C/c1cn(CCOc2ccccc2)c2ccccc12)c1ccncc1,-4.6,22.2,-4.2,4.0,32.1,13.5
CC(C)(C)N1C(=O)Cc2c1nc(N)c1c(N)nc(N3CCCCC3CO)c(C#N)c21 (stereo not given),8.9,19.7,-67.8,-2.5,68.3*,23.6
Cc1ccc(-n2c(SCC(=O)Nc3cc(S(=O)(=O)N4CCOCC4)ccc3Cl)nc3ccccc3c2=O)cc1,-18.5,7.6,/,23.1,73.4*,29.2

# Screening data (PubChem BioAssay)
